# Results reported in ChEMBL document CHEMBL1926509, “Discovery of pyrazolo[1,5-a]pyridines as p110α-selective PI3 kinase inhibitors” (Bioorg Med Chem, 2012).
# The source made the active and inactive calls. The calls are words filed in the database; no cut-off is given here.
# Tests used:
# [1] = target: Mitogen-activated protein kinase 14 (Homo sapiens) (UniProt Q16539); assay: Inhibition of p38alpha assessed as residual activity at 10 uM
# [2] = target: Dual specificity mitogen-activated protein kinase kinase 1 (Homo sapiens) (UniProt Q02750); assay: Inhibition of MKK1 assessed as residual activity at 1 uM
# [3] = target: Serine/threonine-protein kinase mTOR (Homo sapiens, UniProt P42345); assay: Inhibition of mTOR
# [4] = test system: Mus musculus; assay: Toxicity in human HCT116 cells xenografted Rag1 knockout mouse assessed as body weight loss at 20 mg/kg, ip qd measured up to day 10; assay type: organism-based, HCT-116; parameters: dose 20 mg/kg, route intraperitoneal; conditions: in vivo
# Summary of the method: (§1)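 Female specific-pathogen-free Rag1−/− mice carrying subcutaneous HCT-116 tumours, given 20 mg/kg ip daily for 14 days in a DMSO/PEG-400/hydroxypropyl-β-cyclodextrin/water vehicle; controls received vehicle; n = 7 per group. Bodyweight recorded daily; mice culled if loss exceeded 20% of starting weight.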
# [5] = Cytotoxicity against human NZB5 cells expressing wild type p110alpha assessed as inhibition of [3H]thymidine incorporation after 5 days; assay type: functional, cell-based
# Summary of the method: (§2)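 Early-passage lab-derived lines in α-MEM with insulin, transferrin, selenite and 5% FBS. Seeded at 1000 cells/well; drug added in 10-fold steps up to 20 µM. Incubated five days under 5% O₂/5% CO₂/90% N₂, with ³H-thymidine (0.04 µCi/well) over the last 6 h. Duplicates per dose; least-squares exponential fit; IC50 is the concentration giving 50% less incorporation.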
# [6] = Inhibition of DNA-PK
# [7] = Inhibition of PKA assessed as residual activity at 1 uM
# [8] = target: Misshapen-like kinase 1 (Homo sapiens) (UniProt Q8N4C8); assay: Inhibition of MINK1 assessed as residual activity at 10 uM
# [9] = target: Phosphatidylinositol 4,5-bisphosphate 3-kinase catalytic subunit alpha isoform (Homo sapiens, UniProt P42336, E545K); assay: Inhibition of recombinant PI3K p110alpha E545K mutant using L-alpha-phosphatidylinositol as substrate and [gamma33P]ATP after 60 mins by thin layer chromatographic technique
# [10] = target: T1, Phosphatidylinositol 4,5-bisphosphate 3-kinase catalytic subunit alpha isoform (Homo sapiens, UniProt P42336, H1047R); assay: Inhibition of PI3K […] H1047R mutant-mediated PKB phosphorylation at Ser473 in human HCT116 cells after 15 mins by immunoblot analysis; assay type: cell-based, HCT-116
# T1 sequence (P42336 whole entry H1047R, canonical isoform): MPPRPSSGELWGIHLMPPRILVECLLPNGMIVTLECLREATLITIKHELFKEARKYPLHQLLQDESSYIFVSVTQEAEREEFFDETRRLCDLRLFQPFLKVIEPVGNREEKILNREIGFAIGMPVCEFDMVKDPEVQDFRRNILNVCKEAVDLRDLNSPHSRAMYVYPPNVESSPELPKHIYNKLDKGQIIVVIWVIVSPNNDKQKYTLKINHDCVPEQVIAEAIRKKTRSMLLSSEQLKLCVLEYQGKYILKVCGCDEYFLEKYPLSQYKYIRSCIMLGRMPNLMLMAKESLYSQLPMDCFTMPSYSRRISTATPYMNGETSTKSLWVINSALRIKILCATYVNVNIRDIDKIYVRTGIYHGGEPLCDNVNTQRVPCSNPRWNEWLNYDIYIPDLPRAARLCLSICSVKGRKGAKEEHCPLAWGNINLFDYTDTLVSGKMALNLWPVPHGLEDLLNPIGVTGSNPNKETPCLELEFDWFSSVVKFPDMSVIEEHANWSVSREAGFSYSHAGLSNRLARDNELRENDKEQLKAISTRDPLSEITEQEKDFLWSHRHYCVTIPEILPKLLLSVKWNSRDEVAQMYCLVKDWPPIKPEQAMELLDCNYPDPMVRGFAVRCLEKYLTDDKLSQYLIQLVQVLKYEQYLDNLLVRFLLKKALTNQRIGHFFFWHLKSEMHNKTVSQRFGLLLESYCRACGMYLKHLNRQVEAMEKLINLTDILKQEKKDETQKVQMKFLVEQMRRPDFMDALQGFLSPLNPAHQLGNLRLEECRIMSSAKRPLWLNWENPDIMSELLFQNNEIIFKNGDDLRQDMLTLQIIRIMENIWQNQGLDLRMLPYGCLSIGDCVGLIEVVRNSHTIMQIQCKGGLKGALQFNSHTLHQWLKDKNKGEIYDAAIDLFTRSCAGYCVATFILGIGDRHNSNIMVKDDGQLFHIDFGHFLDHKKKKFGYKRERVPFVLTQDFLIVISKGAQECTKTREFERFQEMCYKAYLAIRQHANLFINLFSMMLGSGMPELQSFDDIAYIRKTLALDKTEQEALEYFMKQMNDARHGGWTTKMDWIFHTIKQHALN
# Summary of the method: (§3)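 HCT-116 cells in MEM alpha with 10% FBS and penicillin/streptomycin were seeded, grown 1 day, then serum-starved overnight. They were exposed to a range of inhibitor concentrations in DMSO (0.1% final) for 15 min, then stimulated with 500 nM insulin for 5 min. Phospho-PKB (Ser473 or Thr308) was detected by immunoblotting.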
# [11] = target: High affinity nerve growth factor receptor (Homo sapiens) (UniProt P04629); assay: Inhibition of TrkA assessed as residual activity at 10 uM
# High affinity nerve growth factor receptor (Homo sapiens), sequence (P04629 33-796 limits assumed): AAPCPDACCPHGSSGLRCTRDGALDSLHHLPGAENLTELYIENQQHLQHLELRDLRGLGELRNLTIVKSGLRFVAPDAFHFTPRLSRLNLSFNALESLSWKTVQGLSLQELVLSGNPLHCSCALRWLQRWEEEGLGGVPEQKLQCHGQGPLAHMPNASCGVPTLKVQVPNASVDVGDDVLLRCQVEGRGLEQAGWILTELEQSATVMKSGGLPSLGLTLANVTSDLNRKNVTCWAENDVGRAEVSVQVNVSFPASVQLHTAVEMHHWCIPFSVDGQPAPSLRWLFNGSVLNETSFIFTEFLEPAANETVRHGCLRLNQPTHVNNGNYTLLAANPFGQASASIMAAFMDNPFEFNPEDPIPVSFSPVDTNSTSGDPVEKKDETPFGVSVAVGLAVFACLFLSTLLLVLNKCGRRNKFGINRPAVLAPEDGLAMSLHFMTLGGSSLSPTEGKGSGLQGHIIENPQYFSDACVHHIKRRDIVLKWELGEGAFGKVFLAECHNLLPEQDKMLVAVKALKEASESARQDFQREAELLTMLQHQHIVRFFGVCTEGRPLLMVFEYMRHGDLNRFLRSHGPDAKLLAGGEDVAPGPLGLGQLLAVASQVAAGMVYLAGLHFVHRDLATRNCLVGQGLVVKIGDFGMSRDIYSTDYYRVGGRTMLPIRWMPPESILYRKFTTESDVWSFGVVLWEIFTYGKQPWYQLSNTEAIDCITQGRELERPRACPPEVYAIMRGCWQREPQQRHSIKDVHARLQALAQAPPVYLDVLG
# [12] = target: T2, Phosphatidylinositol 4,5-bisphosphate 3-kinase catalytic subunit alpha isoform (Homo sapiens, UniProt P42336); conditions: 100 nM
# T2 sequence (P42336 whole entry, canonical isoform): as the sequence (P42336 whole entry H1047R, canonical isoform) above, with R1047H counted along it
# [13] = test system: Mus musculus; assay: Toxicity in human HCT116 cells xenografted Rag1 knockout mouse assessed as mortality at 20 mg/kg, ip qd for 14 days; assay type: organism-based, HCT-116; parameters: dose 20 mg/kg, route intraperitoneal; conditions: in vivo, 336 h
# Summary of the method: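 Age-matched specific pathogen-free female Rag1-/- mice bearing subcutaneous HCT-116 tumours (5 × 10⁶ cells inoculated in PBS), n = 7 per group. Drug given ip at 20 mg/kg once daily for 14 days in 7.5% DMSO/42.5% PEG-400/20% 2-hydroxypropyl-β-cyclodextrin/30% water; controls received vehicle alone. Bodyweight recorded daily; mice culled when weight loss exceeded 20% of starting weight.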
# [14] = target: Ribosomal protein S6 kinase alpha-1 (Homo sapiens) (UniProt Q15418); assay: Inhibition of RSK1 assessed as residual activity at 10 uM
# Ribosomal protein S6 kinase alpha-1 (Homo sapiens), sequence (Q15418 whole entry, canonical isoform): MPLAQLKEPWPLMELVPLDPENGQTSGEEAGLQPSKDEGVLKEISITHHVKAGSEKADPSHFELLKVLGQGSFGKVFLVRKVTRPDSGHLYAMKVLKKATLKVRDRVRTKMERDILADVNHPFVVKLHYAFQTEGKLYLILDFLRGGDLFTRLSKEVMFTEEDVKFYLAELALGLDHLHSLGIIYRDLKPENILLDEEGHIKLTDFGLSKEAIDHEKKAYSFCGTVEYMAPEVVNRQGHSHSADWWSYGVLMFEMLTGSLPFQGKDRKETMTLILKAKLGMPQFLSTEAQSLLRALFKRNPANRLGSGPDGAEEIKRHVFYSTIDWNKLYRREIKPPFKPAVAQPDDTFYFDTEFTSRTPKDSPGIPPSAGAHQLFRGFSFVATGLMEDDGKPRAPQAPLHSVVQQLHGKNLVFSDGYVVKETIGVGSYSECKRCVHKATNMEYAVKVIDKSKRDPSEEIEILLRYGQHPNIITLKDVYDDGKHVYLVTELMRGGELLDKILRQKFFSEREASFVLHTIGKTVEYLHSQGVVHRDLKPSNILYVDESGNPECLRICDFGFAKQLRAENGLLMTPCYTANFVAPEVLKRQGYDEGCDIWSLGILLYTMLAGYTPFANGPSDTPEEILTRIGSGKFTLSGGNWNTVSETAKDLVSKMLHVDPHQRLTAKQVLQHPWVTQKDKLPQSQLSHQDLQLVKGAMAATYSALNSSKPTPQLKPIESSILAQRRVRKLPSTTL
# [15] = target: T1, Phosphatidylinositol 4,5-bisphosphate 3-kinase catalytic subunit alpha isoform; assay: Inhibition of recombinant PI3K p110alpha H1047R mutant using L-alpha-phosphatidylinositol as substrate and [gamma33P]ATP after 60 mins by thin layer chromatographic technique
# [16] = target: Insulin receptor (Homo sapiens) (UniProt P06213); assay: Inhibition of IR assessed as residual activity at 10 uM
# Insulin receptor (Homo sapiens), sequence (P06213 28-758 limits assumed): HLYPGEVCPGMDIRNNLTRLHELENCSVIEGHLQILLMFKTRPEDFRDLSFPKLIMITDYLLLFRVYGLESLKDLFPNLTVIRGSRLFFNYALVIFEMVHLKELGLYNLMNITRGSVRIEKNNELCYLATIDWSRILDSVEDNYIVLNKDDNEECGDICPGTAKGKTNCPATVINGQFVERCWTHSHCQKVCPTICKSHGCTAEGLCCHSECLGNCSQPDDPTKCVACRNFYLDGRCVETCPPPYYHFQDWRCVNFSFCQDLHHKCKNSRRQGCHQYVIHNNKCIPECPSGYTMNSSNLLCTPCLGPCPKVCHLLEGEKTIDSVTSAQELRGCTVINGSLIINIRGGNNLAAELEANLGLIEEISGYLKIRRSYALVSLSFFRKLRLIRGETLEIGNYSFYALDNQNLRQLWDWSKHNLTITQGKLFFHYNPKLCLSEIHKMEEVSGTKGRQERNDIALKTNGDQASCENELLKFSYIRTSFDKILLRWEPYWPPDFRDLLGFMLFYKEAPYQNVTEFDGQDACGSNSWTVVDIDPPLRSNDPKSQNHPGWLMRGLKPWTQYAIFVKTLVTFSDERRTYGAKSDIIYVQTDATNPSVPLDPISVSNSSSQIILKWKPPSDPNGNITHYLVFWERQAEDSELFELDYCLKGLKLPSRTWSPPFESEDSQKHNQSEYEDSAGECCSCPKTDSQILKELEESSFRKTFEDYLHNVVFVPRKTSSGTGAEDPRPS
# Insulin receptor (Homo sapiens), sequence (P06213 763-1382 limits assumed): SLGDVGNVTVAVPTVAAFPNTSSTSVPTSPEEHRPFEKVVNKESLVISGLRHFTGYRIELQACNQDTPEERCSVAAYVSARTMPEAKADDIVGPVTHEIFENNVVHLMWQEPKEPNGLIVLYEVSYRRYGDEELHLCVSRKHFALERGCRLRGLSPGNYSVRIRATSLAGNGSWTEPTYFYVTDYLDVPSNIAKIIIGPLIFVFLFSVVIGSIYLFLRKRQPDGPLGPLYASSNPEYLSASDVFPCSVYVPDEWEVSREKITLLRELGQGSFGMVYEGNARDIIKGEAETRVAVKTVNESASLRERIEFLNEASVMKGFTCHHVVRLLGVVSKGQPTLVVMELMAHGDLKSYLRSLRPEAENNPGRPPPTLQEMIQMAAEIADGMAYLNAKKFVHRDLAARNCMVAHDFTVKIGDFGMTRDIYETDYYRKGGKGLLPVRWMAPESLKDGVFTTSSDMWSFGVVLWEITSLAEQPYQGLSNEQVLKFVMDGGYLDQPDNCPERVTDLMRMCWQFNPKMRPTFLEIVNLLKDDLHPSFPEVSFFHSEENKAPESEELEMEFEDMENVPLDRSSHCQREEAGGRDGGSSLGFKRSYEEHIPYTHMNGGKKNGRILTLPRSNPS
# [17] = target: T2, Phosphatidylinositol 4,5-bisphosphate 3-kinase catalytic subunit alpha isoform; conditions: 100 nM; remark: listed apart in the source
# [18] = target: Insulin receptor (Homo sapiens) (UniProt P06213); assay: Inhibition of IR assessed as residual activity at 1 uM
# [19] = target: Phosphatidylinositol 4,5-bisphosphate 3-kinase catalytic subunit beta isoform (Homo sapiens, UniProt P42338); assay: Inhibition of recombinant PI3K p110beta using L-alpha-phosphatidylinositol as substrate and [gamma33P]ATP after 60 mins by thin layer chromatographic technique
# Summary of the method: (§4)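 In-house recombinant class Ia PI3K isoform (0.1 µg) with L-α-phosphatidylinositol substrate in lipid kinase buffer (Tris–HCl pH 7.4, NaCl, EDTA), 1% DMSO final. Started with ATP mix (5 mM MgCl₂, 100 µM ATP plus [γ-³³P]ATP), 1 h at room temperature, stopped with 1 M HCl. Lipids extracted in two steps, separated by TLC, read by phosphorimager. Nine inhibitor concentrations; IC50 averaged over two experiments.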
# [20] = test system: Mus musculus; assay: Toxicity in human HCT116 cells xenografted Rag1 knockout mouse assessed as body weight loss at 20 mg/kg, ip qd measured after 10 days relative to untreated control; assay type: organism-based, HCT-116; parameters: dose 20 mg/kg, route intraperitoneal; conditions: in vivo, 240 h; summary of the method: as §1
# [21] = target: T2, Phosphatidylinositol 4,5-bisphosphate 3-kinase catalytic subunit alpha isoform; assay: Inhibition of recombinant PI3K p110alpha using L-alpha-phosphatidylinositol as substrate and [gamma33P]ATP after 60 mins by thin layer chromatographic technique; summary of the method: as §4
# [22] = target: Misshapen-like kinase 1 (Homo sapiens) (UniProt Q8N4C8); assay: Inhibition of MINK1 assessed as residual activity at 1 uM
# [23] = test system: HCT-116; assay: Antitumor activity against human HCT116 cells xenografted in Rag1 knockout mouse assessed as tumor growth inhibition at 20 mg/kg, ip qd for 14 days relative to untreated control; assay type: functional; conditions: HCT-116, ip, 336 h, route intraperitoneal, read-out: GI
# Summary of the method: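 Female specific-pathogen-free Rag1−/− mice, age-matched, inoculated subcutaneously with 5×10⁶ HCT-116 cells in PBS. Dosed ip at 20 mg/kg q.d. for 14 days in 7.5% DMSO/42.5% PEG-400/20% hydroxypropyl-β-cyclodextrin/30% water; controls received vehicle only; n = 7 per group. Tumour volume measured three times weekly; 1-way ANOVA with Holm-Sidak comparison at study end.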
# [24] = Selectivity ratio of IC50 for PI3K p110delta to IC50 for PI3K p110alpha
# [25] = target: Ribosomal protein S6 kinase alpha-1 (Homo sapiens) (UniProt Q15418); assay: Inhibition of RSK1 assessed as residual activity at 1 uM
# [26] = Cytotoxicity against human NZOV9 cells expressing p110alpha Y1021C mutant assessed as inhibition of [3H]thymidine incorporation after 5 days; assay type: functional, cell-based; summary of the method: as §2
# [27] = Inhibition of PKA assessed as residual activity at 10 uM
# [28] = target: T1, Phosphatidylinositol 4,5-bisphosphate 3-kinase catalytic subunit alpha isoform; assay: Inhibition of PI3K […] H1047R mutant-mediated PKB phosphorylation at Thr308 in human HCT116 cells after 15 mins by immunoblot analysis; assay type: cell-based, HCT-116; summary of the method: as §3
# [29] = target: High affinity nerve growth factor receptor (Homo sapiens) (UniProt P04629); assay: Inhibition of TrkA assessed as residual activity at 1 uM
compound,measurement,setting,value
Cc1ccc([N+](=O)[O-])cc1S(=O)(=O)N(C)/N=C/c1cnn2ccc(C#N)cc12,Activity,[1],9%
same,Activity,[2],10%
same,IC50,[3],0.3 µM
same,Activity,[4],Non-toxic
same,IC50,[5],0.06 µM
same,IC50,[6],0.0011 µM
same,Activity,[7],1%
same,Activity,[8],2%
same,IC50,[9],0.0007 µM
same,IC50,[10],0.023 µM
same,Activity,[11],13%
same,inhibition,[12],inactive
same,Activity,[13],Non-toxic
same,Activity,[14],2%
same,IC50,[15],0.0005 µM
same,Activity,[16],42%
same,inhibition,[17],inactive
same,Activity,[18],55%
same,IC50,[19],0.046 µM
same,Activity,[20],15%
same,IC50,[21],0.0009 µM
same,Activity,[22],5%
same,inhibition in vivo at 20 mg/kg,[23],39.1%
same,Ratio IC50,[24],50
same,Activity,[25],4%
same,IC50,[26],1.4 µM
same,Activity,[27],1%
same,IC50,[28],0.026 µM
same,Activity,[29],19%
